# Test results from ChEMBL document CHEMBL3272112, “Cycloalkanones. 8. Hypocholesterolemic activity of long-chain ketones related to pentadecanone” (J Med Chem, 1976).
# Columns and labels:
# Rattus norvegicus [1] = test: Toxicity in Sprague-Dawley rat assessed as increase in epididymis and vas deferens weight at 10 mg/kg/day administered for 16 days measured on day 16 post last dose relative to total body weight (reference value: 0.22 +/- 0.04%); type: organism-based; conditions: in vivo, 384 h
# Rattus norvegicus [2] = test: Toxicity in Sprague-Dawley rat assessed as increase in body weight at 1 mg/kg/day administered for 16 days measured on day 16 post last dose (reference value: 195 +/- 16%); type: organism-based; conditions: in vivo, 384 h
# Rattus norvegicus [3] = test: Hypocholesterolemic activity in Sprague-Dawley rat assessed as serum cholesterol level at 50 mg/kg/day, po administered via intubation measured on day 16 by Liebermann-Burchard method relative to control; type: functional
# Outline: (§1)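 Male Sprague-Dawley rats given compound homogenized in 1% CMC once daily at 11:00 a.m. by oral intubation needle (0.2 cc), doses calculated on weekly body weights; tail-vein blood drawn 24 h after last dose; nonhemolyzed serum (30 μ) assayed by modified Liebermann-Burchard method; N = 8; % of control, mean ± SD; Student's t test.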
# Rattus norvegicus [4] = organism: Rattus norvegicus; test: Disruption of rat liver cell membrane assessed as unlysed cells at 25 mg per gram of tissue measured at 15 mins (reference value: 91 +/- 6%); type: functional
# Outline: (§2)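 Rat liver 10% homogenate in 0.25 M sucrose + 0.001 M EDTA, pH 7.2, incubated at 37°C with Hanke's buffer pH 7.2 and drug suspended in 1% CMC (dose as mg drug per g wet liver); turbidity read as absorbance at 660 nm over 0–4 hr, falling absorbance taken as lysis; expressed as % unlysed cells; vehicle 1% CMC control.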
# Rattus norvegicus [5] = test: Hypocholesterolemic activity in Sprague-Dawley rat assessed as serum cholesterol level at 1 mg/kg/day, po administered via intubation measured on day 4 by Liebermann-Burchard method relative to control; type: functional; outline: as §1
# Rattus norvegicus [6] = test: Toxicity in Sprague-Dawley rat assessed as increase in vesicular gland weight at 10 mg/kg/day administered for 16 days measured on day 16 post last dose relative to total body weight (reference value: 0.118 +/- 0.062%); type: organism-based; conditions: in vivo, 384 h
# Rattus norvegicus [7] = test: Toxicity in Sprague-Dawley rat assessed as increase in body weight at 50 mg/kg/day administered for 16 days measured on day 16 post last dose (reference value: 195 +/- 16%); type: organism-based; conditions: in vivo, 384 h
# Rattus norvegicus [8] = test: Hypocholesterolemic activity in Sprague-Dawley rat assessed as serum cholesterol level at 20 mg/kg/day, po administered via intubation measured on day 16 by Liebermann-Burchard method relative to control; type: functional; outline: as §1
# Rattus norvegicus [9] = test: Toxicity in Sprague-Dawley rat assessed as estrogenic activity at 10 mg/kg/day; type: organism-based; conditions: in vivo
# Outline: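 Weaned rats ovariectomized, left 3 days, then given 10 mg/kg/day test compound (or 10 μg/kg/day 17-ethinylestradiol as reference) for 3 days; killed, uterus removed, trimmed and weighed; expressed as % uterine weight of 1% CMC control, mean ± SD; Student's t test.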
# Rattus norvegicus [10] = test: Toxicity in Sprague-Dawley rat assessed as food intake at 5 mg/kg/day measured after 2 weeks (reference value: 24.8 +/- 1.1 g/day); type: organism-based; conditions: in vivo, 336 h
# Rattus norvegicus [11] = organism: Rattus norvegicus; test: Disruption of rat liver lysosomal membrane assessed as free acid phosphatase activity at 25 mg per gram of tissue measured after 1 hr (reference value: 100 +/- 16%); type: functional, tissue-based
# Outline: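 10% rat liver homogenate incubated with Hanke's buffer pH 7.2 and drug suspension in 1% CMC in a shaker at 37°C; aliquot removed after 1 hr and percent free (unbound) acid phosphatase activity determined as an index of lysosomal membrane rupture.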
# Rattus norvegicus [12] = test: Hypocholesterolemic activity in Sprague-Dawley rat assessed as serum cholesterol level at 5 mg/kg/day, po administered via intubation measured on day 16 by Liebermann-Burchard method relative to control; type: functional; outline: as §1
# Rattus norvegicus [13] = test: Uterotrophic activity in ovariectomized weaned Sprague-Dawley rat assessed as uterine weight at 10 mg/kg/day measured after 3 days (reference value: 100 +/- 15%); type: ADME, organism-based, Uterus; conditions: in vivo, 72 h
# Outline: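 Weaned rats were ovariectomized and left untreated for 3 days. They were then dosed for 3 days with 17-ethinylestradiol 10 µg/kg/day or test compound 10 mg/kg/day, with 1% CMC as the vehicle control. Rats were then killed and the uterus removed, trimmed and weighed. Results are % of control uterine weight, mean ± SD; N = 7; Student's t test.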
# Rattus norvegicus [14] = test: Toxicity in Sprague-Dawley rat assessed as effect on DNA level in liver at 10 mg/kg/day measured after 16 days (reference value: 100 +/- 2%); type: organism-based; conditions: in vivo, 384 h
# Rattus norvegicus [15] = test: Hypocholesterolemic activity in Sprague-Dawley rat assessed as serum cholesterol level at 5 mg/kg/day, po administered via intubation measured on day 4 by Liebermann-Burchard method relative to control; type: functional; outline: as §1
# Rattus norvegicus [16] = test: Toxicity in Sprague-Dawley rat assessed as food intake at 50 mg/kg/day measured after 1 week (reference value: 20.9 +/- 4.9 g/day); type: organism-based; conditions: in vivo, 168 h
# Rattus norvegicus [17] = organism: Rattus norvegicus; test: Disruption of rat liver cell membrane assessed as unlysed cells at 25 mg per gram of tissue measured at 2 hrs (reference value: 77 +/- 8%); type: functional; outline: as §2
# Rattus norvegicus [18] = test: Toxicity in Sprague-Dawley rat assessed as food intake at 50 mg/kg/day measured after 2 weeks (reference value: 24.8 +/- 1.1 g/day); type: organism-based; conditions: in vivo, 336 h
# Rattus norvegicus [19] = organism: Rattus norvegicus; test: Disruption of rat liver cell membrane assessed as unlysed cells at 5 mg per gram of tissue measured at 15 mins (reference value: 91 +/- 6%); type: functional; outline: as §2
# Rattus norvegicus [20] = organism: Rattus norvegicus; test: Disruption of rat liver cell membrane assessed as unlysed cells at 10 mg per gram of tissue measured at 15 mins (reference value: 91 +/- 6%); type: functional; outline: as §2
# Rattus norvegicus [21] = test: Toxicity in Sprague-Dawley rat assessed as food intake at 20 mg/kg/day measured after 2 weeks (reference value: 24.8 +/- 1.1 g/day); type: organism-based; conditions: in vivo, 336 h
# Rattus norvegicus [22] = organism: Rattus norvegicus; test: Disruption of rat liver cell membrane assessed as unlysed cells at 25 mg per gram of tissue measured at 30 mins (reference value: 93 +/- 7%); type: functional; outline: as §2
# Rattus norvegicus [23] = test: Toxicity in Sprague-Dawley rat assessed as increase in liver weight at 10 mg/kg/day administered for 16 days measured on day 16 post last dose relative to total body weight (reference value: 4.35 +/- 0.39%); type: organism-based; conditions: in vivo, 384 h
# Rattus norvegicus [24] = test: Toxicity in Sprague-Dawley rat assessed as food intake at 1 mg/kg/day measured after 1 week (reference value: 20.9 +/- 4.9 g/day); type: organism-based; conditions: in vivo, 168 h
# Rattus norvegicus [25] = test: Toxicity in Sprague-Dawley rat assessed as atrophy of epididymis at 10 mg/kg/day administered for 16 days measured on day 16 post last dose; type: organism-based; conditions: in vivo, 384 h
# Rattus norvegicus [26] = test: Hypocholesterolemic activity in Sprague-Dawley rat assessed as serum cholesterol level at 20 mg/kg/day, po administered via intubation measured on day 4 by Liebermann-Burchard method relative to control; type: functional; outline: as §1
# [27] = Toxicity in CF1 mouse; type: organism-based; conditions: in vivo
# Outline: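 Male CF1 mice; acute lethality measured and LD50 calculated by the Litchfield and Wilcoxon method.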
# Rattus norvegicus [28] = test: Toxicity in Sprague-Dawley rat assessed as increase in body weight at 10 mg/kg/day measured on day 16 (reference value: 195 +/- 16%); type: organism-based; conditions: in vivo
# Rattus norvegicus [29] = test: Toxicity in Sprague-Dawley rat assessed as increase in body weight at 10 mg/kg/day measured on day 10 (reference value: 160 +/- 13%); type: organism-based; conditions: in vivo
# Rattus norvegicus [30] = test: Toxicity in Sprague-Dawley rat assessed as increase in body weight at 20 mg/kg/day administered for 16 days measured on day 16 post last dose (reference value: 195 +/- 16%); type: organism-based; conditions: in vivo, 384 h
smiles,measurement,setting,value
CCCCCCCCCCCCCCC(C)=O,Activity,Rattus norvegicus [1],0.24%
same,Activity,Rattus norvegicus [2],229%
same,Activity,Rattus norvegicus [3],68%
same,Activity,Rattus norvegicus [4],97%
same,Activity,Rattus norvegicus [5],82%
same,Activity,Rattus norvegicus [6],0.121%
same,Activity,Rattus norvegicus [7],226%
same,Activity,Rattus norvegicus [8],69%
same,Activity,Rattus norvegicus [9],Non-toxic
same,Activity,Rattus norvegicus [10],26.3 g/day
same,Activity,Rattus norvegicus [11],116%
same,Activity,Rattus norvegicus [12],67%
same,Activity,Rattus norvegicus [13],64%
same,Activity,Rattus norvegicus [14],114%
same,Activity,Rattus norvegicus [15],74%
same,Activity,Rattus norvegicus [16],22.5 g/day
same,Activity,Rattus norvegicus [17],85%
same,Activity,Rattus norvegicus [18],25.6 g/day
same,Activity,Rattus norvegicus [19],95%
same,Activity,Rattus norvegicus [20],96%
same,Activity,Rattus norvegicus [21],24.2 g/day
same,Activity,Rattus norvegicus [22],96%
same,Activity,Rattus norvegicus [23],4.39%
same,Activity,Rattus norvegicus [24],22.3 g/day
same,Activity,Rattus norvegicus [25],Non-toxic
same,Activity,Rattus norvegicus [26],74%
same,LD50,[27],1750 mg/kg
same,Activity,Rattus norvegicus [28],228%
same,Activity,Rattus norvegicus [29],145%
same,Activity,Rattus norvegicus [30],225%
